Consider 24 compounds from ChEMBL document CHEMBL1153905, “Functionalized 3-benzylidene-indolin-2-ones: inducers of NAD(P)H-quinone oxidoreductase 1 (NQO1) with antiproliferative activity” (Bioorg Med Chem, 2009).

Series [1] concerns the target T1, CYP1A1 (Mus musculus, UniProt P00184).
T1 sequence (P00184 whole entry): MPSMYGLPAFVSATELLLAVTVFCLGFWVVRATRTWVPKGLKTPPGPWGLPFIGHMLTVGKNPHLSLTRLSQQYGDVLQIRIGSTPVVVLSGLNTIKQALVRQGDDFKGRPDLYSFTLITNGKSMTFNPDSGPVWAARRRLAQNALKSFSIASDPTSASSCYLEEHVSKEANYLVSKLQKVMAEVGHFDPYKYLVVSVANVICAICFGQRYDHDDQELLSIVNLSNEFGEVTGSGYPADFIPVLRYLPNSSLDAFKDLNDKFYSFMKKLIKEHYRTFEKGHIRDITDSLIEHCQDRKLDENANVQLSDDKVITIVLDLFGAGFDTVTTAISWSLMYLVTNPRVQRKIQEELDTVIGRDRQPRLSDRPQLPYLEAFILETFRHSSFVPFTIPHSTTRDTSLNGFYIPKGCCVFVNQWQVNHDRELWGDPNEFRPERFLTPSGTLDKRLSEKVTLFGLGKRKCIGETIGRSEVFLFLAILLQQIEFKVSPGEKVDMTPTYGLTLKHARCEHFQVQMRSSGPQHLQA
The series is described as follows: Induction of CYP1A1 activity in mouse Hepa-1c1c7 cells assessed as induction ratio at 1 uM after 48 hrs by EROD assay relative to control. The series is classed as ADME, cell-based. Put shortly:
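About 10,000 Hepa1c1c7 cells/well cultured 24 h, then compound (0.5% DMSO final) for 48 h, at roughly 4 × the concentration doubling NQO1 activity. After PBS wash, cells given 5 µM 7-ethoxyresorufin plus 2 mM salicylamide, 37 °C, 40 min; resorufin fluorescence ex 530/em 590 nm, corrected for compound fluorescence. Ratio = (treated − blank)/(DMSO control − blank); mean ± SD, n = 3.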

Series [2] concerns the target NAD(P)H dehydrogenase [quinone] 1 (Mus musculus) (UniProt Q64669). As to the kind of experiment: Induction of NQO1 activity in mouse Hepa-1c1c7 cells assessed as induction ratio at 1 uM after 48 hrs by MTT assay relative to control. In kind it is cell-based. The essentials: (§1)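 Hepa1c1c7 cells, 10,000 per well, 24 h, were then treated 48 h (DMSO ≤0.5%). Digitonin/EDTA lysates were assayed for menadione-dependent MTT-formazan formation using a G6P/G6PDH NADPH-generating mix with FAD at pH 7.4. The reaction ran 5 min, was stopped with dicoumarol, and read at A590. Degree of induction = (A test − blank)/(A control − blank). Ratios were read off the induction–concentration plot at the EROD test concentration.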
For orientation: Tetrazolium dyes change colour on reduction, which living cells bring about.

A short description of series [3]: Cytotoxicity against mouse Hepa-1c1c7 cells after 48 hrs by MTT assay. Conditions: hepa-1c1c7, 48 h. In kind it is cell-based. Put shortly: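 Murine hepatoma cells in α-MEM with 10% heat- and charcoal-treated fetal calf serum, passages 6–17; MTT read-out as for the cancer lines but with 48 h compound exposure. Highest concentration tested 25 µM. IC50 from survival-versus-concentration curve; mean and SD, n = 3.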

Series [4] deals with T1, CYP1A1. The series is described as follows: Induction of CYP1A1 activity in mouse Hepa-1c1c7 cells assessed as induction ratio at 20 uM after 48 hrs by EROD assay relative to control. In kind it is ADME, cell-based. The essentials: (§2)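 Hepa1c1c7 cells were seeded at 10,000 per well and grown 24 h. They were then exposed 48 h to compound (final DMSO 0.5% v/v) at about 4 × the NQO1 CD. After a PBS wash, cells got 5 µM 7-ethoxyresorufin plus 2 mM salicylamide in medium, 37 °C, 40 min. Resorufin was read at ex 530/em 590 nm, corrected for compound fluorescence. Ratio = (F treated − blank)/(F DMSO control − blank); mean ± SD, n = 3.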

The target in series [5] is NAD(P)H dehydrogenase [quinone] 1 (Mus musculus) (UniProt Q64669). The series is described as follows: Induction of NQO1 activity in mouse Hepa-1c1c7 cells assessed as induction ratio at 20 uM after 48 hrs by MTT assay relative to control. The series is classed as cell-based. The essentials:
as §1

Series [6] shares this target. As to the kind of experiment: Induction of NQO1 activity in mouse Hepa-1c1c7 cells assessed as induction ratio at 5 uM after 48 hrs by MTT assay relative to control. In kind it is cell-based. Put shortly:
as §1

Series [7] has as its target T1, CYP1A1. As to the kind of experiment: Induction of CYP1A1 activity in mouse Hepa-1c1c7 cells assessed as induction ratio at 5 uM after 48 hrs by EROD assay relative to control. In kind it is ADME, cell-based. The essentials:
as §2

The subject of series [8] is HCT-116. The series is described as follows: Antiproliferative activity against human HCT116 cells after 72 hrs by MTT assay. The series is classed as functional, cell-based. Conditions: HCT-116, 72 h. The essentials:
(§3)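 Cells seeded at 10,000 (MCF7), 4000 (HCT116) or 5000 (CCL186) per well and grown 24 h; MCF7 and CCL186 in EMEM with pyruvate, glutamine, 10% FBS; HCT116 in McCoy's 5A with 10% FBS. Compounds from DMSO stocks (≤1% DMSO final), 72 h exposure; MTT 0.5 mg/ml for 3 h, formazan in DMSO read at 590 nm. IC50 from sigmoidal survival curve, three separate occasions.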

Series [9] in a line: Selectivity ratio of IC50 for human CCL186 cells to IC50 for human HCT116 cells. In kind it is ADME, cell-based, HCT-116. Conditions: CCL186 cells and HCT116 cells, read-out: Ratio IC50. Put shortly:
(§4)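 MTT assay. MCF7 and CCL186 cells were grown in EMEM/10% FBS, HCT116 in McCoy's 5A/10% FBS. Seeding was 10,000 (MCF7), 4000 (HCT116) and 5000 (CCL186) cells per well, 24 h. Compound exposure was 72 h, DMSO ≤1% final. MTT 0.5 mg/ml for 3 h, formazan dissolved in DMSO, A590. IC50 came from sigmoidal survival curves, with 3 separate occasions per concentration. Ratio = IC50 CCL186 / IC50 of the cancer line.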

Series [10] in a line: Antiproliferative activity against human CCL186 cells after 72 hrs by MTT assay. In kind it is cell-based. Conditions: CCL186, 72 h. Put shortly: as §3
Series [11] concerns MCF7. The series is described as follows: Antiproliferative activity against human MCF7 cells after 72 hrs by MTT assay. The series is classed as functional, cell-based. Conditions: MCF7, 72 h. The essentials: as §3
Series [12] relates to MCF7. The series is described as follows: Selectivity ratio of IC50 for human CCL186 cells to IC50 for human MCF7 cells. Put shortly: as §4

Sequence of NAD(P)H dehydrogenase [quinone] 1 (Mus musculus) (Q64669 whole entry): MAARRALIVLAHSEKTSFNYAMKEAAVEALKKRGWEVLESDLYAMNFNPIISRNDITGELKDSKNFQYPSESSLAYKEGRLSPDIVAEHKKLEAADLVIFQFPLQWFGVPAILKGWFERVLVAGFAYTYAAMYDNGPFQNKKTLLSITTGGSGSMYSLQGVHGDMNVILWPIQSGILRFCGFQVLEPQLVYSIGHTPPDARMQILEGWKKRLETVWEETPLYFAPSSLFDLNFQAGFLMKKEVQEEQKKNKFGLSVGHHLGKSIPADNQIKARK

In the case of `Cc1cccc(/C=C2/C(=O)Nc3ccccc32)c1`, in [1], the fold induction at 48 h, 1 µM turned out to be 1.08. In [2], the Ratio amounted to 4.04. The compound further displayed an IC50 in series [3] above 25 µM.

As to `O=C1Nc2ccccc2/C1=C\c1ccc(F)cc1`, the fold induction at 48 h, 20 µM in series [4] was 1.64. The IC50 in series [3] is above 25 µM. Also, in series [5], the Ratio was 5.69.

As to `O=C1Nc2ccccc2/C1=C\c1c[nH]c2ccccc12`, the fold induction at 48 h, 1 µM in [1] was determined as 1.28. The Ratio in series [2] was 4.33. In [3], the IC50 was above 25 µM.

Turning to `O=C1Nc2ccccc2/C1=C\c1ccccc1`, the Ratio in series [6] stood at 5.13. For the same compound, the fold induction at 48 h, 5 µM in series [7] was determined as 1.01. Moreover, the IC50 in [3] is above 25 µM.

With `COc1ccccc1/C=C1/C(=O)Nc2ccccc21`, the fold induction at 48 h, 1 µM in [1] was determined as 2.48. Also, the Ratio in [2] was found to be 4.03. For the same compound, in series [3], the IC50 is above 25 µM.

For the compound `O=C1Nc2ccccc2/C1=C\c1ccncc1`, the fold induction at 48 h, 20 µM in [4] was 1.01. Besides, the IC50 in [3] was above 25 µM. Moreover, in series [5], the Ratio was 2.08.

The compound `Cc1ccc(CC2C(=O)Nc3ccccc32)cc1` (stereo unspecified) yielded an IC50 in [3] above 25 µM.

For the compound `O=C1Nc2ccccc2/C1=C\c1ccccc1O`, the fold induction at 48 h, 20 µM in series [4] was 1.02. In [3], this compound yielded an IC50 above 25 µM. In [5], the Ratio stood at 3.35.

Consider `COc1ccc(/C=C2/C(=O)Nc3cc(Cl)ccc32)cc1O`, for which, in series [1], the fold induction at 48 h, 1 µM worked out at 2.33. In addition, in series [2], the Ratio came out at 5.09. The compound also yielded an IC50 in [3] above 25 µM.

Regarding `COc1ccc(/C=C2/C(=O)Nc3ccccc32)cc1`, the Ratio in series [6] turned out to be 4.5. In series [7], the fold induction at 48 h, 5 µM was determined as 1.04. This compound registered an IC50 in [3] above 25 µM.

Regarding `COc1cccc(/C=C2/C(=O)Nc3ccccc32)c1`, the fold induction at 48 h, 1 µM in series [1] amounted to 1.26. Moreover, in [2], the Ratio was 4.21. Besides, in series [3], the IC50 is above 25 µM.

For `COc1cc(/C=C2/C(=O)Nc3ccccc32)cc(OC)c1`, the IC50 in [8] was found to be 5.8 µM; in series [10], 23.6 µM; in series [3], 16 µM; in [11], 10.5 µM. For the same compound, the selectivity ratio in series [9] amounted to 2.2. Besides, the “Ratio IC50” value in series [12] turned out to be 4.1.

Turning to `COc1cccc(/C=C2/C(=O)N(C)c3ccccc32)c1`, the Ratio in series [6] stood at 4.78. The fold induction at 48 h, 5 µM in series [7] amounted to 1.18. The half-maximal inhibitory concentration (IC50) in [3] is above 25 µM.

Turning to `O=C1Nc2ccccc2/C1=C\c1cc(O)cc(O)c1`, the fold induction at 48 h, 20 µM in series [4] worked out at 1.04. Moreover, the IC50 in series [3] was above 25 µM. Moreover, the Ratio in series [5] was 3.82.

For `O=C1Nc2ccccc2/C1=C\c1cccc(O)c1`, the Ratio in series [6] came out at 3.94. Moreover, the fold induction at 48 h, 5 µM in series [7] was found to be 1.11. This compound also showed an IC50 in series [3] above 25 µM.

In the case of `COc1cccc(CC2C(=O)Nc3ccccc32)c1` (stereo unspecified), in [4], the fold induction at 48 h, 20 µM amounted to 1.78. The IC50 in series [3] is above 25 µM. In series [5], the Ratio turned out to be 2.23.

Regarding `O=C1Nc2ccccc2/C1=C\c1ccccc1C(F)(F)F`, the fold induction at 48 h, 20 µM in series [4] was found to be 1.2. Further, in [3], the IC50 was above 25 µM. Also, the Ratio in series [5] came to 2.96.

On to `O=C1Nc2ccccc2/C1=C\c1ccccc1F`, for which, in series [6], the Ratio was found to be 6.8. The fold induction at 48 h, 5 µM in series [7] amounted to 1.26. In [3], this compound had an IC50 above 25 µM.

As to `COc1cccc(/C=C2/C(=O)Nc3cc(F)ccc32)c1`, the fold induction at 48 h, 1 µM in [1] is 1.25. Also, in series [2], the Ratio stood at 3.21. In series [3], this compound gave an IC50 of 9.8 µM.

On to `COc1ccc(/C=C2/C(=O)N(C)c3ccccc32)cc1O`, for which the Ratio in series [6] stood at 2.64. In series [7], the fold induction at 48 h, 5 µM stood at 1.08. The compound also had an IC50 in series [3] of 15.5 µM.

Turning to `Cc1ccccc1/C=C1/C(=O)Nc2ccccc21`, the Ratio in series [6] worked out at 4.45. In series [7], the fold induction at 48 h, 5 µM came out at 1.66. The compound also displayed an IC50 in series [3] above 25 µM.

On to `COc1cccc(/C=C2\Nc3ccccc3C2=O)c1`, for which the Ratio in [6] amounted to 3.88. Also, the fold induction at 48 h, 5 µM in series [7] was found to be 1.13. In series [3], this compound returned an IC50 of 21.2 µM.

For the compound `COc1cc(/C=C2/C(=O)Nc3ccccc32)ccc1O`, the Ratio in series [6] is 4. For the same compound, the fold induction at 48 h, 5 µM in series [7] stood at 1.32. Besides, in series [3], the midpoint of inhibition, the IC50, lay at 14.6 µM.

The compound `N#Cc1ccc(/C=C2/C(=O)Nc3ccccc32)cc1` yielded an IC50 in series [3] above 25 µM.

Broadly, the fold induction is the signal under treatment as a multiple of the control signal. The term IC50 denotes the concentration at which inhibition is half-maximal.
